Measurements taken from ChEMBL document CHEMBL1156264, “Synthesis and structure-activity relationships of dimeric peptide antagonists of the human immunoglobulin G-human neonatal Fc receptor (IgG-FcRn) interaction” (J Med Chem, 2010).
Active and inactive are the calls of the source. The rule behind the calls is not given here. Numbered stars: 1 amine (or outer) side, 2 acyl side, 3 side chain; on linkers, the order of the positions; unused ones are H or OH. Bridge positions count the residues as written; N and C are the ends. Square brackets hold non-standard residues; d marks the D form. Peptide text beside a SMILES is read from it. I, II: the chains in the order shown. X1 = O=C(C(=O)[*:2])[C@H](Cc1ccc(O)cc1)N[*:1]; NHCH2CH2N(Me)CH2CO = CN(CCN[*:1])CC(=O)[*:2]; NMeL = CN[C@@H](CC(C)C)C(=O)O; Suc = O=C(CCC(=O)[*:2])[*:1]; X4 = O=C(CSCC(=O)[*:2])[*:1]; Sar = CNCC(=O)O

Assays:
[1] = test system: Mus musculus; assay: Increase in human IgG catabolism in endogenous FcRn/beta2m gene knockout TG32B transgenic mouse harboring human FcRn at 5 mg/kg, iv QD for 4 consecutive days measured after 24 hrs by ELISA; type: functional, organism-based; parameters: dose 5 mg/kg
Outline: (§1)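 TG32B mice (muFcRn−/−, muβ2m−/−, huFcRn+/+, huβ2m+/+), 4 per group, got 500 mg/kg hIgG (pooled subtypes) iv at 0 h. Peptide or vehicle (20 mM sodium acetate, pH 5) was given iv at 24, 48, 72 and 96 h. Blood was taken before each injection and at 30, 120 and 168 h. Serum hIgG was measured by ELISA: goat anti-hIgG(Fab) capture, goat anti-hIgG(Fc)-HRP detection.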

[2] = target: T1, IgG receptor FcRn large subunit p51 (Homo sapiens, UniProt P55899); assay: Inhibition of IgG binding to soluble human FcRn after 2 hrs by competition ELISA
T1 sequence (P55899 whole entry): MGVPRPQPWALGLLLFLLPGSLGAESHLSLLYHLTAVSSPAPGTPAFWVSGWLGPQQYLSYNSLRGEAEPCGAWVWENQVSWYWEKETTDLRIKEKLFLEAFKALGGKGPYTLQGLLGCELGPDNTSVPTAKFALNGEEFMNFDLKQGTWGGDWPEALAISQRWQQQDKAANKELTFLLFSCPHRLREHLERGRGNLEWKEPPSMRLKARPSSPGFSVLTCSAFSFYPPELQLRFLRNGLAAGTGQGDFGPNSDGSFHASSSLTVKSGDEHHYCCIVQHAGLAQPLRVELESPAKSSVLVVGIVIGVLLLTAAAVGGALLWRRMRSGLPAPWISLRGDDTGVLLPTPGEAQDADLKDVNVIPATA

[3] = target: T1, IgG receptor FcRn large subunit p51; assay: Ratio of RF-Pen-TGHFG-Sar-NMeLeu-YPC IC50 to compound IC50 for soluble human FcRn
[4] = test system: Mus musculus; assay: Increase in human IgG catabolism in endogenous FcRn/beta2m gene knockout TG32B transgenic mouse harboring human FcRn at 2.5 mg/kg, iv QD for 4 consecutive days measured after 24 hrs by ELISA; type: functional, organism-based; parameters: dose 2.5 mg/kg; outline: as §1
[5] = target: T1, IgG receptor FcRn large subunit p51; assay: Ratio of QRF-Asp-TGHFGGLYP-Lys-NGP IC50 to compound IC50 for soluble human FcRn

Structure (SMILES) | Activity [1] | IC50 [2] [nM] | Ratio IC50 [3] | Activity [4] | Ratio IC50 [5]
CC(C)C[C@H]1C(=O)N[C@@H](Cc2ccc(O)cc2)C(=O)C(=O)N2CCC[C@H]2C(=O)N[C@H](C(N)=O)CCCCNC(=O)C[C@H](NC(=O)[C@H](Cc2ccccc2)NC(=O)[C@H](CCCNC(=N)N)NC(=O)CCC(=O)NCCN(C)CC(=O)N[C@@H](CCCNC(=N)N)C(=O)N[C@@H](Cc2ccccc2)C(=O)N[C@H]2CC(=O)NCCCC[C@@H](C(N)=O)NC(=O)[C@@H]3CCCN3C(=O)C(=O)[C@H](Cc3ccc(O)cc3)NC(=O)[C@H](CC(C)C)N(C)C(=O)CN(C)C(=O)CNC(=O)[C@H](Cc3ccccc3)NC(=O)[C@H](Cc3c[nH]cn3)NC(=O)CNC(=O)[C@H]([C@@H](C)O)NC2=O)C(=O)N[C@@H]([C@@H](C)O)C(=O)NCC(=O)N[C@@H](Cc2c[nH]cn2)C(=O)N[C@@H](Cc2ccccc2)C(=O)NCC(=O)N(C)CC(=O)N1C (I: [NHCH2CH2N(Me)CH2CO]RFDTGHFG[Sar][NMeL][X1]PK-NH2 / II: RFDTGHFG[Sar][NMeL][X1]PK-NH2; lactam I:4-I:14, II:3-II:13; linker I:N-II:N via Suc) | Active | 50 | – | – | –
CC(C)C[C@H]1C(=O)N[C@@H](Cc2ccc(O)cc2)C(=O)C(=O)N2CCC[C@H]2C(=O)N[C@H](C(N)=O)CSSC(C)(C)[C@H](NC(=O)[C@H](Cc2ccccc2)NC(=O)[C@H](CCCNC(=N)N)NC(=O)CN(C)CCNC(=O)CCC(=O)N[C@@H](CCCNC(=N)N)C(=O)N[C@@H](Cc2ccccc2)C(=O)N[C@@H]2C(=O)N[C@@H]([C@@H](C)O)C(=O)NCC(=O)N[C@@H](Cc3c[nH]cn3)C(=O)N[C@@H](Cc3ccccc3)C(=O)NCC(=O)N(C)CC(=O)N(C)[C@@H](CC(C)C)C(=O)N[C@H](Cc3ccc(O)cc3)C(=O)C(=O)N3CCC[C@H]3C(=O)N[C@H](C(N)=O)CSSC2(C)C)C(=O)N[C@@H]([C@@H](C)O)C(=O)NCC(=O)N[C@@H](Cc2c[nH]cn2)C(=O)N[C@@H](Cc2ccccc2)C(=O)NCC(=O)N(C)CC(=O)N1C | – | 2.6 | 200 | Active | –
CC(C)C[C@H]1C(=O)N[C@@H](Cc2ccc(O)cc2)C(=O)C(=O)N2CCC[C@H]2C(=O)N[C@H](C(=O)N[C@@H](CC(N)=O)C(=O)NCC(=O)N2CCC[C@H]2C(N)=O)CCCCNC(=O)C[C@H](NC(=O)[C@H](Cc2ccccc2)NC(=O)CSCC(=O)N[C@@H](CCC(N)=O)C(=O)N[C@@H](CCCNC(=N)N)C(=O)N[C@@H](Cc2ccccc2)C(=O)N[C@H]2CC(=O)NCCCC[C@@H](C(=O)N[C@@H](CC(N)=O)C(=O)NCC(=O)N3CCC[C@H]3C(N)=O)NC(=O)[C@@H]3CCCN3C(=O)C(=O)[C@H](Cc3ccc(O)cc3)NC(=O)[C@H](CC(C)C)N(C)C(=O)CN(C)C(=O)CNC(=O)[C@H](Cc3ccccc3)NC(=O)[C@H](Cc3c[nH]cn3)NC(=O)CNC(=O)[C@H]([C@@H](C)O)NC2=O)C(=O)N[C@@H]([C@@H](C)O)C(=O)NCC(=O)N[C@@H](Cc2c[nH]cn2)C(=O)N[C@@H](Cc2ccccc2)C(=O)NCC(=O)N(C)CC(=O)N1C (I: QRFDTGHFG[Sar][NMeL][X1]PKNGP-NH2 / II: FDTGHFG[Sar][NMeL][X1]PKNGP-NH2; lactam I:4-I:14, II:2-II:12; linker I:N-II:N via X4) | – | 580 | – | – | 38
